Reference: ChEMBL document CHEMBL1133058, “(+)-4-phosphonophenylglycine (PPG) a new group III selective metabotropic glutamate receptor agonist” (Bioorg Med Chem Lett, 2000)
Each block holds one compound with its values, some of them ahead of it. Calls of active or inactive are those of the source. The calls are words filed in the database; no cut-off is given here.

Assays:
[1] = molecular target: T1, Metabotropic glutamate receptor 4 (Homo sapiens, UniProt Q14833); assay: Inhibition of forskolin stimulated cAMP accumulation in CHO cells expressing hmGluR4a at a concentration of 2000 uM; Inactive
[2] = molecular target: T2, Metabotropic glutamate receptor 7 (Homo sapiens, UniProt Q14831); assay: Inhibition of forskolin stimulated cAMP accumulation in CHO cells expressing hmGluR7b at a concentration of 500 uM; Inactive
[3] = molecular target: T2, Metabotropic glutamate receptor 7; assay: Compound was evaluated for the inhibition of forskolin stimulated cAMP accumulation in CHO cells expressing hmGluR7b; assay type: functional, cell-based
In short: (§1)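 Human mGluR4a or mGluR7b stably expressed in CHO cells; both enantiomers tested in the same functional assay, with cAMP measured by radioimmunoassay and EC50 values reported.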

[4] = molecular target: T1, Metabotropic glutamate receptor 4; assay: Compound was evaluated for the inhibition of forskolin stimulated cAMP accumulation in CHO cells expressing hmGluR4a; assay type: functional, cell-based
In short: as §1

[5] = molecular target: T3, Metabotropic glutamate receptor 4 (Rattus norvegicus, UniProt P31423); assay: Effective concentration against Metabotropic glutamate receptor 4
[6] = molecular target: Glutamate receptor ionotropic, NMDA 1 (Homo sapiens, UniProt Q05586); assay: Dissociation constant against N-methyl-D-aspartate glutamate receptor using [3H]CPP binding was determined
[7] = molecular target: T3, Metabotropic glutamate receptor 4; assay: Effective concentration against rat Metabotropic glutamate receptor 4
[8] = molecular target: Metabotropic glutamate receptor 3 (Homo sapiens) (UniProt Q14832); assay: Activity against Metabotropic glutamate receptor 3; Not active
[9] = molecular target: Glutamate [NMDA] receptor (Homo sapiens) (UniProt Q05586+Q12879+Q13224+O15399+O60391+Q14957+Q8TCU5); assay: Binding affinity (100 uM) against N-methyl-D-aspartate glutamate receptor using [3H]CPP binding was determined; No activity; assay type: protein-complex assay
[10] = molecular target: Metabotropic glutamate receptor 3 (Homo sapiens) (UniProt Q14832); assay: Activity against human Metabotropic glutamate receptor 3 up to a concentration of 300 uM; Not active
[11] = molecular target: Glutamate NMDA receptor; GRIN1/GRIN2B (Homo sapiens) (UniProt Q05586+Q13224); assay: Activity against cloned ionotropic N-methyl-D-aspartate glutamate receptor 1/2B; Not active; assay type: protein-complex assay
[12] = molecular target: Metabotropic glutamate receptor 2 (Homo sapiens) (UniProt Q14416); assay: Activity against human Metabotropic glutamate receptor 2 up to a concentration of 300 uM; Not active
[13] = molecular target: Metabotropic glutamate receptor 1 (Homo sapiens) (UniProt Q13255); assay: Activity against human Metabotropic glutamate receptor 1 up to a concentration of 300 uM; Not active
[14] = molecular target: Glutamate NMDA receptor; GRIN1/GRIN2A (Homo sapiens) (UniProt Q05586+Q12879); assay: Activity against cloned ionotropic N-methyl-D-aspartate glutamate receptor 1/2A; Not active; assay type: protein-complex assay
[15] = molecular target: Metabotropic glutamate receptor 5 (Homo sapiens) (UniProt P41594); assay: Activity against human Metabotropic glutamate receptor 5 up to a concentration of 300 uM; Not active
[16] = molecular target: Metabotropic glutamate receptor 6 (Homo sapiens) (UniProt O15303); assay: Activity against Metabotropic glutamate receptor 6; Not active

T2 sequence (Q14831 whole entry): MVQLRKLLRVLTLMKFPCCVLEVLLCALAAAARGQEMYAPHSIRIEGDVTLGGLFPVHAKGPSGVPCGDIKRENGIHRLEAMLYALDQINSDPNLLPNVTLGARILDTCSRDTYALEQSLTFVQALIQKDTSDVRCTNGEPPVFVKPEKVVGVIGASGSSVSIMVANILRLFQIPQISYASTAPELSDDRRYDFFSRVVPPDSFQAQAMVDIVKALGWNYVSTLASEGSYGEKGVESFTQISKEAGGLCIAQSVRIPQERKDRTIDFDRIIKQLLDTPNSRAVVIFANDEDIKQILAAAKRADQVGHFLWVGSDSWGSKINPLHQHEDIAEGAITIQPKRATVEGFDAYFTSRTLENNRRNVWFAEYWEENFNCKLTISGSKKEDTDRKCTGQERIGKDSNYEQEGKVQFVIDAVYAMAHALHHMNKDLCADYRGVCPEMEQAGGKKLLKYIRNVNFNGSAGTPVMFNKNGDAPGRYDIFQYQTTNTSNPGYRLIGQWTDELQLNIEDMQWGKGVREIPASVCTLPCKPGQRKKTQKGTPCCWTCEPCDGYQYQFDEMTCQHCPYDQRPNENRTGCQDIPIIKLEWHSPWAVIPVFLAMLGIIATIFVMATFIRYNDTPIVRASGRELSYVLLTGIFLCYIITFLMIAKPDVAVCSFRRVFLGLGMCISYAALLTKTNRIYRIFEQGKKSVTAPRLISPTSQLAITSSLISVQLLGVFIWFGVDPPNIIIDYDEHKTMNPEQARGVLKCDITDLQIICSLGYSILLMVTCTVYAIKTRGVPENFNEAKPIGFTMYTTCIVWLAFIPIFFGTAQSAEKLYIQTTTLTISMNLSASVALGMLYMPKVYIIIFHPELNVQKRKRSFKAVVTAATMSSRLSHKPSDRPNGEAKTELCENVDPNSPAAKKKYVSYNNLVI
T1 sequence (Q14833 whole entry): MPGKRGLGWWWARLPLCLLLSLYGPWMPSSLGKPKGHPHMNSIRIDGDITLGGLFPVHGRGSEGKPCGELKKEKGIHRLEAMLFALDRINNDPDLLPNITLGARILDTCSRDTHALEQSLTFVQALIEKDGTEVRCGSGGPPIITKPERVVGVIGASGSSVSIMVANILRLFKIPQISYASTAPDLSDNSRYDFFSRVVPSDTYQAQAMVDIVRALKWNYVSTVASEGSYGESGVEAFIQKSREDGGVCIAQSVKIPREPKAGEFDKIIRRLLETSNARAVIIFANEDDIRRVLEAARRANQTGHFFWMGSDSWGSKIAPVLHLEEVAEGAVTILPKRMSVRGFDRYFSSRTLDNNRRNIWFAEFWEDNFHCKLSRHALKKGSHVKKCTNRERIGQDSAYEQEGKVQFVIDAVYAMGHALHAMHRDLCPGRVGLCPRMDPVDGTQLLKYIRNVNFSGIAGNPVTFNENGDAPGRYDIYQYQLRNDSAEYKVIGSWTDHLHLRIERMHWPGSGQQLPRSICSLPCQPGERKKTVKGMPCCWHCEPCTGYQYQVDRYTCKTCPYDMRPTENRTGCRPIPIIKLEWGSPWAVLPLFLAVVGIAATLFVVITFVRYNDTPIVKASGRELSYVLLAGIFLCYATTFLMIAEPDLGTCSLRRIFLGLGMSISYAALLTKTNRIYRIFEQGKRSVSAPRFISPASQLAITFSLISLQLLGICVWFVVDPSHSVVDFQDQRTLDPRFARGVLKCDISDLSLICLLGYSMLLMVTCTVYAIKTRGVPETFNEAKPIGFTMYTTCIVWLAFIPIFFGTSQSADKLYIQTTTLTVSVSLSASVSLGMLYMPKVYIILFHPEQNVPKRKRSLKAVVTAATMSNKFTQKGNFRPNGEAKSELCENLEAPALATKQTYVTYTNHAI
Chain of Metabotropic glutamate receptor 3 (Homo sapiens) (Q14832 23-879 limits assumed): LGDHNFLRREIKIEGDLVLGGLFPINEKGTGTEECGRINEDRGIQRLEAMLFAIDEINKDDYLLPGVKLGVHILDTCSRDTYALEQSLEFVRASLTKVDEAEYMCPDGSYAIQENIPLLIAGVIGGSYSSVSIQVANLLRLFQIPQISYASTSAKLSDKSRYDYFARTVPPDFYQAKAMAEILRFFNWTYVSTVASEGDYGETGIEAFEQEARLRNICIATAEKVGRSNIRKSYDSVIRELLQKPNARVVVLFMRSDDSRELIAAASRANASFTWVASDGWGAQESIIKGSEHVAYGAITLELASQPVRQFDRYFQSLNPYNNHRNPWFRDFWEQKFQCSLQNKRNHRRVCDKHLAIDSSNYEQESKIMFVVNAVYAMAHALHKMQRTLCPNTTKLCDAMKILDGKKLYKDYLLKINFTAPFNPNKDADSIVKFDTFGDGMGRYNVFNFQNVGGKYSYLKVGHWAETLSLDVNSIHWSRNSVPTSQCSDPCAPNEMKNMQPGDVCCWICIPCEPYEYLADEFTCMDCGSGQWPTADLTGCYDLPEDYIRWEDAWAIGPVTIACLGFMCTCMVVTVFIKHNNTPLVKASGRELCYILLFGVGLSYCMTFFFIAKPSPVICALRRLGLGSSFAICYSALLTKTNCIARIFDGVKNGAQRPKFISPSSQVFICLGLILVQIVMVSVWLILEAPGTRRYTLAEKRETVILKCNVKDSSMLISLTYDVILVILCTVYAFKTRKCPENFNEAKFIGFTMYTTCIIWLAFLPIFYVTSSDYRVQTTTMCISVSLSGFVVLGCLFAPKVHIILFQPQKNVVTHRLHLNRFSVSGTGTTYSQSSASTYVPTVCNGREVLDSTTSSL
T3 sequence (P31423 whole entry): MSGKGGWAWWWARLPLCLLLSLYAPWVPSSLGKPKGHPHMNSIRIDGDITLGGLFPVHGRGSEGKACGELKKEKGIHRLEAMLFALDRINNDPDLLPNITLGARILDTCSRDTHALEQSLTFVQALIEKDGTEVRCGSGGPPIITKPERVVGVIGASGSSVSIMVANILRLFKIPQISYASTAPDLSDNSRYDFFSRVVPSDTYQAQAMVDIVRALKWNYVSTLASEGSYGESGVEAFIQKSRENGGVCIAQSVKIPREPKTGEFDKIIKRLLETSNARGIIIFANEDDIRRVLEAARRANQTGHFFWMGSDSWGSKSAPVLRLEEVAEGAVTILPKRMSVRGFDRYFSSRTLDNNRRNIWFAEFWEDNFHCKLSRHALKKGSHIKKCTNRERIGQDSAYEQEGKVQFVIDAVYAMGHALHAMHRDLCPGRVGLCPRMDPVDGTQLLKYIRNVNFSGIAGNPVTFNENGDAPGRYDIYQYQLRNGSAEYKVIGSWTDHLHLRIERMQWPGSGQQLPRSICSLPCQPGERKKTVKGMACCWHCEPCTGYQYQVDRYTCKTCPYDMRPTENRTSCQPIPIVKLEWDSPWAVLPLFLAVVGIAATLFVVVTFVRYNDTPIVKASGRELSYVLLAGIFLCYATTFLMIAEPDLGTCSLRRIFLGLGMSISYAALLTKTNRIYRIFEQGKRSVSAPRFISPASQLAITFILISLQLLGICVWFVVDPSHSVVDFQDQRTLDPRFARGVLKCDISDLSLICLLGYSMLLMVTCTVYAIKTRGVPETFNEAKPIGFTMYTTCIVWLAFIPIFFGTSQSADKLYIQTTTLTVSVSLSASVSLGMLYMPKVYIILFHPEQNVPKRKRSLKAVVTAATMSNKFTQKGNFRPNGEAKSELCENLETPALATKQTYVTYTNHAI
Chain of Metabotropic glutamate receptor 1 (Homo sapiens) (Q13255 19-1194 limits assumed): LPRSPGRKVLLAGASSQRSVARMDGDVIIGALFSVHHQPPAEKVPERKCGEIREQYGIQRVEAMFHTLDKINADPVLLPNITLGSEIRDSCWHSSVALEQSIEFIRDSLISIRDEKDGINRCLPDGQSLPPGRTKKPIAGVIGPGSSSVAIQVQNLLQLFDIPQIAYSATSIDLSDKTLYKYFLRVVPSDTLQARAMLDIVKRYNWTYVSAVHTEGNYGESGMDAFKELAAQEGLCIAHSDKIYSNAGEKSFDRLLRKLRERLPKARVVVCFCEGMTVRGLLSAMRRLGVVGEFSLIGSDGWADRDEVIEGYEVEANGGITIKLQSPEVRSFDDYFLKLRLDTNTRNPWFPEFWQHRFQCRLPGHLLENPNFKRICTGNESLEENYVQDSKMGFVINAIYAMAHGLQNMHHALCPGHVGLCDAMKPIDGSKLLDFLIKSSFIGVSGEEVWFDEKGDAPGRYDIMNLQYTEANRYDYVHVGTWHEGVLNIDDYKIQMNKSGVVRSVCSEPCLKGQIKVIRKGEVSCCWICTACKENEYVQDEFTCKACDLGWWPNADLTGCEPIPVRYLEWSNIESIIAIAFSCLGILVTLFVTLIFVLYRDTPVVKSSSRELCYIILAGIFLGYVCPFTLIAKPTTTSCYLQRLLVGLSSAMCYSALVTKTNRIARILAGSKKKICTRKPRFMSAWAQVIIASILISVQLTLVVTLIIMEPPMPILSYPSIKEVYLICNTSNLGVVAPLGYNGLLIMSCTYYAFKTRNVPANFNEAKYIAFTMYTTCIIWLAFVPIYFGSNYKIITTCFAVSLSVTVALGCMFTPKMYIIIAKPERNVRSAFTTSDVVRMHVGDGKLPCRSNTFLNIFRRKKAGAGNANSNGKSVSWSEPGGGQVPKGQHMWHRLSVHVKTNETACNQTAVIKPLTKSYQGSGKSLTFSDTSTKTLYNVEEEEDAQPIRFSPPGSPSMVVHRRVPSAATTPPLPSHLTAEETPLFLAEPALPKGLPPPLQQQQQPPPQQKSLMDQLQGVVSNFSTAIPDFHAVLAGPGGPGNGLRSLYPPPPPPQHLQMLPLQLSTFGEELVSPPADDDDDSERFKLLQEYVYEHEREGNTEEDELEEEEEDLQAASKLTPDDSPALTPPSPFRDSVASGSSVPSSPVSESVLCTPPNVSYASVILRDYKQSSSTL

Compound: NC(C(=O)O)c1ccc(P(=O)(O)O)cc1 (stereo not drawn)
EC50 [1]: Not Active
EC50 [2]: Not Active

Compound: NC1(C(=O)O)CC1CP(=O)(O)O (stereo not drawn)
EC50 [5]: 0.5 µM

Compound: NC(C(=O)O)c1ccc(CP(=O)(O)O)cc1 (stereo not drawn)
Kd [6]: 3 µM

Compound: NC1(C(=O)O)CC(=CP(=O)(O)O)C1 (stereo not drawn)
EC50 [7]: 4.5 µM

Continued, values first:

EC50 [3]: 48 µM
EC50 [4]: 3.2 µM
Compound: NC(C(=O)O)c1ccc(P(=O)(O)O)cc1 (single isomer, unassigned; (+))

Activity [8]: inactive
Activity [9]: inactive
Activity [10]: inactive
Activity [11]: inactive
Activity [12]: inactive
Activity [13]: inactive
Activity [14]: inactive
Activity [15]: inactive
Activity [16]: inactive
Compound: NC(C(=O)O)c1ccc(P(=O)(O)O)cc1 (stereo in doubt) [listing 1 of 2 here]

EC50 [3]: 185 µM
EC50 [4]: 5.2 µM
Compound: NC(C(=O)O)c1ccc(P(=O)(O)O)cc1 (stereo in doubt) [listing 2 of 2 here]
